This note sets out measurements from article PMC3361572 (Chemistry & biology, 2012).

“Also recorded” adds a separate entry of the source. Bounds are passed on as bounds.

The target of assay [1] is T1, FAAH (Mus musculus, UniProt O08914).
T1 sequence (O08914 1-579): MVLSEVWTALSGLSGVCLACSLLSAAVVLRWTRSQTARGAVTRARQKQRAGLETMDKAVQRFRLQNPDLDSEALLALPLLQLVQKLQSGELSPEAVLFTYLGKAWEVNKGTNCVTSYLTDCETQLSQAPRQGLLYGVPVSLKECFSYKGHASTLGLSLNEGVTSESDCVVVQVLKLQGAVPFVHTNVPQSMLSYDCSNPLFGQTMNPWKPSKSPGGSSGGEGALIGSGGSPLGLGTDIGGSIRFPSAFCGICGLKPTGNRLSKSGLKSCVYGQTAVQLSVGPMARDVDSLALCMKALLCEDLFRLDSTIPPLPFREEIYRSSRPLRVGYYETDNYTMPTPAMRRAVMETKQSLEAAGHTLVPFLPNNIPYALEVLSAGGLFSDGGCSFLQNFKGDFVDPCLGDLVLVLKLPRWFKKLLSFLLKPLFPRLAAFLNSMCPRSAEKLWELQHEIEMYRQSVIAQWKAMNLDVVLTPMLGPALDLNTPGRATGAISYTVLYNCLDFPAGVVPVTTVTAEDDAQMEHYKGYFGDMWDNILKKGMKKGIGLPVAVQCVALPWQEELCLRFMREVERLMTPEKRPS
The experiment in a line: competitive ABPP, mouse brain membrane proteome. Format: biochemical. The following applies: mouse brain proteome, concentration range tested 0.001–50 μM. The method, boiled down:
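Brain (mouse or rat) or mouse lung proteomes were preincubated with the test compound, then treated with the serine hydrolase probe FP-Rh. Samples were separated by SDS-PAGE and read by in-gel fluorescence scanning. Inhibition was taken as reduced FP-Rh labelling of MAGL, ABHD6, FAAH or CES bands, and IC50 values were calculated from quantified gel bands. Three independent experiments.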

The target of assay [2] is T2, FAAH (Rattus norvegicus, UniProt P97612).
T2 sequence (P97612 1-579): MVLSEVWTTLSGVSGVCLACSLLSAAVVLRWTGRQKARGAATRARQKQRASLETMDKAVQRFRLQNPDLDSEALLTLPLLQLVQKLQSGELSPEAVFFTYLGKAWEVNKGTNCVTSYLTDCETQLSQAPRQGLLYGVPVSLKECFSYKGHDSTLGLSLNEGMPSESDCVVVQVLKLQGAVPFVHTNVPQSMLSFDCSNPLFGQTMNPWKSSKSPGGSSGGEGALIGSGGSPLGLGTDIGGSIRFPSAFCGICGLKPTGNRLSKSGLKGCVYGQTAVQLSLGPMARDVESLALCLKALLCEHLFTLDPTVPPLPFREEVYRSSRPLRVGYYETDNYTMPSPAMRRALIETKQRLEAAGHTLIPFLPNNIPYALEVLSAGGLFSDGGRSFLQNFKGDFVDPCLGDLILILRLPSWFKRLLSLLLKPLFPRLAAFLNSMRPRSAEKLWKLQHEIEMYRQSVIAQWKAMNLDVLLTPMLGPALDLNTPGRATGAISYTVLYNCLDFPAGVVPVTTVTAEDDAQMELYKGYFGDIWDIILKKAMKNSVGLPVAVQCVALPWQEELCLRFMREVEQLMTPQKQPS
Briefly: competitive ABPP, rat brain membrane proteome. It is filed as biochemical. The method, boiled down:
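Rat brain proteome pre-treated with test compound, then labelled with the serine hydrolase-directed fluorophosphonate-rhodamine (FP-Rh) activity-based probe. Proteins separated by SDS-PAGE and detected by in-gel fluorescence scanning. Inhibition scored as loss of FP-Rh labelling of the FAAH band. IC50 calculated from the gel-based ABPP data.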

Assay [3] deals with T3, hMAGL (Homo sapiens, UniProt Q99685).
T3 sequence (Q99685 1-303): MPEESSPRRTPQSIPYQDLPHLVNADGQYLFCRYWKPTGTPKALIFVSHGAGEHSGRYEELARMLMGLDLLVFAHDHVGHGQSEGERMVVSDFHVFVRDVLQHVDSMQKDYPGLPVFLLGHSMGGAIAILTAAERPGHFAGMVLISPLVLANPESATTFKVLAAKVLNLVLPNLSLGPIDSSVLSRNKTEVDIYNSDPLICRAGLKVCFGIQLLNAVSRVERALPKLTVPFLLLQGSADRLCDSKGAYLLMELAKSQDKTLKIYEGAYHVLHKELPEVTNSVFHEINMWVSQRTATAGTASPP
The experiment in a line: competitive ABPP, proteomes of transiently transfected HEK293T cells. The following applies: read-out: IC50 (95% CI), human MAGL, transfected HEK293T cell proteome. Format: biochemical.

Assay [4] relates to brain 2-AG, AA, AEA, PEA, OEA. Briefly: brain lipid profile of inhibitor-treated mice. Format: in vivo, mouse.
For assay [5], the target named is T4, MAGL (Mus musculus, UniProt O35678).
T4 sequence (O35678 1-303): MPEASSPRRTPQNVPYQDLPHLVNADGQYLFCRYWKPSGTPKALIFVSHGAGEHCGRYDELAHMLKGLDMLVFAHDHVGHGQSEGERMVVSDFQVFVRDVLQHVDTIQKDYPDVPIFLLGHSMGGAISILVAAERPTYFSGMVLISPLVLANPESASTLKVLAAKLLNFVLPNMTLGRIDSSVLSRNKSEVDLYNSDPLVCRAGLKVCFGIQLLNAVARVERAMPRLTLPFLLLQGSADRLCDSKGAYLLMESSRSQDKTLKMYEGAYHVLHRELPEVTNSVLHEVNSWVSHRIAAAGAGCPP
Briefly: gel-based ABPP of peripheral tissues from inhibitor-treated mice. It is filed as in vivo. Particulars: 1 mg kg^−1 p.o., 4 h, liver, lung, spleen.

Assay [6] deals with carboxylesterase (CES) enzymes. Briefly: in vitro competitive ABPP in mouse lung proteomes. Format: biochemical.
Assay [7] concerns the target T2, FAAH. The experiment in a line: brain AEA hydrolytic activity from KML29-treated rats. Format: in vivo. Particulars: 1–40 mg kg^−1 i.p., 4 h. The method, boiled down:
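Wistar rats received the test compound i.p. (1–40 mg kg−1 in saline:emulphor:ethanol 18:1:1) or vehicle and were killed after 4 h. Brain MAGL and FAAH activities were measured as hydrolysis of 2-AG and AEA, respectively. Means ± SEM, n = 3 rats/group, compared with vehicle-treated rats.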

Take `O=C(OC(C(F)(F)F)C(F)(F)F)N1CCC(C(O)(c2ccc3c(c2)OCO3)c2ccc3c(c2)OCO3)CC1` [KML29]: the “FAAH inhibition / cross-reactivity (gel-based ABPP)” value in assay [1] is listed as “No inhibition of FAAH was detected; also recorded: complete selectivity for MAGL over FAAH”; in assay [2] (rat brain proteome), “no detectable cross-reactivity; also recorded: No inhibition of FAAH was detected”. The concentration for half-maximal inhibition (IC50) in assay [2] (read-out: IC50 (95% CI), rat FAAH, competitive ABPP, rat brain membrane proteome) was over 50000 nM; in assay [3], 5.9 nM. Moreover, the “brain 2-AG and NAE levels, chronic dosing” value in assay [4] (40 mg kg^−1 p.o., six days) is “selectively raise 2-AG, but not NAE levels”. Further, the “peak increase in brain 2-AG over vehicle controls” value in assay [4] (20 and 40 mg kg^−1 p.o., 4 h) was ~ 10 fold. The “brain levels of AEA, PEA and OEA” value in assay [4] (all tested doses p.o., 4 h) is listed as “unaltered”. Moreover, the “change in brain 2-AG” value in assay [4] (doses as low as 5 mg kg^−1 p.o., 4 h) is given as “significant elevations”. The “change in brain arachidonic acid (AA)” value in assay [4] (p.o., 4 h, concomitant with 2-AG elevations) is on record as “significant reductions”. In addition, the “time of maximal elevations of 2-AG and reductions of AA in brain” value in assay [4] (single oral dose 20 mg kg^−1) is on record as 1 h. Further, in assay [4] (single oral dose 20 mg kg^−1, 24 h period), the “brain AEA levels during time course” value is reported as “unaltered”. Besides, the “MAGL inhibition in peripheral tissues” value in assay [5] is recorded as “near-complete blockade of MAGL”. Besides, in assay [6], the “cross-reactivity with CESs compared to JZL184” value is recorded as “much less cross-reactivity with CESs”. Further, in assay [7], the “brain AEA hydrolytic activity” value is recorded as “not affected at any dose”.
